# Sampled rows, rich in hits. Any-hit rate of the full collection: about 3%.
# HTR1E agonist: activates the human 5-HT1E serotonin receptor; P28566; CHO 5-HT1E Ga15 NFAT-bla reporter, FRET; 0% DMSO wells, 100% control agonist wells; activation, % at 6 µM; 0.69% of 65,000 active;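 active = activation above a set limit, the screen-wide mean activation plus 3 SD, cut at about 8.5% in these data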;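 also: 100% = positive control agonist at 1 µM giving full maximal response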
# S1P1 ag pot: S1P1 (human) agonism or agonism potentiation; P21453; S1P1 CRE-bla cells, forskolin, beta-lactamase FRET, potentiator mode; S1P1 agonist co-added at EC20, 2 nM; 100% = saturating reference agonist, 0% = basal; activation, % at 9.5 µM; 0.57% of 56,000 active; AID 449;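 active = activation above a cutoff set at the mean activation of all tested compounds plus 3 SD, cut at about 54% in these data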;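 also: forskolin at 4 µM as EC80 and the EC20 agonist is SEW2871; 100% = SEW2871 at its EC100 plus forskolin at EC80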
# Target sequence (P21453 whole entry, looked up): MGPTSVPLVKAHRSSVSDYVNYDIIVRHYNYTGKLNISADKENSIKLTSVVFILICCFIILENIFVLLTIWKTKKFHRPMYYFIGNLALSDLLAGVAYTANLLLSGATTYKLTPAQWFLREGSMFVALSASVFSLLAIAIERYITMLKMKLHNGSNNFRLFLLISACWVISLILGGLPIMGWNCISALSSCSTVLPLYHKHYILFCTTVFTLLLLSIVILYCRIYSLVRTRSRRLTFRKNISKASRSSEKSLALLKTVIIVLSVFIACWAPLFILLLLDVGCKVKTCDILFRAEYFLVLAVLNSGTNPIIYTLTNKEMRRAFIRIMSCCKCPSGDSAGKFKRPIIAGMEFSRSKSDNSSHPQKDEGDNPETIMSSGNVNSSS
# HTR1E antagonist: blocks the human 5-HT1E serotonin receptor; P28566; CHO 5-HT1E Ga15 NFAT-bla reporter, FRET, antagonist; inhibition, % at 6 µM; 0.99% of 65,000 active;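 active = inhibition above a set limit, the mean inhibition across every tested compound plus 3 SD, cut at about 29% in these data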;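 also: signal is the 460 over 535 nm emission ratio of beta-lactamase substrate; 0% = agonist plus DMSO wells and 100% = wells without agonist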
# 5HT1a antag: antagonists of human 5-HT1a serotonin receptor | P08908 | CHO 5-HT1a Ga15 NFAT-bla reporter, antagonist mode | inhibition, % at 10 µM | 0.68% of 62,000 active;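 active = inhibition above the mean of all tested compounds plus 3 SD, cut at about 43% in these data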;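 also: receptor stimulated by 5-CT agonist at 100 nM near EC80; beta-lactamase reporter measured by ratiometric fluorescence of a cleavable substrate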
# HTR1A agonist: agonists of human 5-HT1a serotonin receptor; CHO 5-HT1a Ga15 NFAT-bla reporter, FRET ratio; 0% basal, 100% maximal reference agonist; P08908; 0.56% of 65,000 active; activation, % at 10 µM; AID 567;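 active = activation above the screen-wide mean activation plus 3 SD, cut at about 19% in these data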;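 also: 0% = DMSO wells and 100% = 5-CT at EC100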
# S1P3 ag: agonists of human S1P3 receptor; S1P3 NFAT-BLA reporter cells, agonism, FRET ratio; relative to 1 µM S1P, basal subtracted; activation, % at 4.5 µM; 0.1% of 60,000 active;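 active = activation above the screen-wide mean plus 3 SD, cut at about 4.5% in these data, passing the limit was not always enough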
#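 Benchmarks: high control 1 µM S1P / System: stable CHO line with human S1P3, Gα16, NFAT-BLA reporter / Dosing: single compound concentration, 4.5 µM final / Timing: 4 h compound at 37 °C, 2 h substrate at RT / Measured by: FRET β-lactamase substrate fluorescence, excitation 405 nm, 460/535 nm emission ratio, background-subtracted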
# Active calls of the source: *; . = no result shown.
SMILES,HTR1E agonist,S1P1 ag pot,HTR1E antagonist,5HT1a antag,HTR1A agonist,S1P3 ag
COc1ccc(C(=O)N2c3cc4c(cc3C(C)=CC2(C)C)OCO4)cc1,-1,40,5,54*,-1,-1
O=C(CCCC(=O)N(CC(=O)NC1CCCCC1)Cc1ccc2c(c1)OCO2)Nc1ccccn1,0,-4,1,-1,-1,-1
FC(F)(F)c1cccc(N2CCN(Cc3ccoc3)CC2)c1,14*,.,2,-1,15,0
COc1ccccc1N1CCN(CC(=O)c2ccc3ccn(C(C)=O)c3c2)CC1,30*,16,8,15,8,-1
O=C(c1ccc(CS(=O)(=O)Cc2ccc(Cl)cc2)o1)N1CCCC1,0,4,5,-10,0,1
Cc1sc(NC(=O)CSc2nc(N)n(CC(=O)c3ccccc3)n2)c(C#N)c1C,0,-37,14,-10,0,0
O=C(CCN1C(=O)c2ccccc2C1=O)N1CCC(c2ccccc2)C1 (configuration not stated),1,.,-5,-6,32*,1
COc1cccc(C2=CC(c3ccc(C)cc3)n3ncnc3N2)c1 (configuration not stated),0,4,29*,29,0,-1
CCOc1ccc(-c2nc(CSCC(=O)N3CCN(c4cccc(OC)c4)CC3)c(C)o2)cc1,4,69*,18,4,-1,-1
CNc1nc2c(c(=O)[nH]c(=O)n2C)n1CCOC,0,-1,-15,2,-1,-1
CCc1ccc(OCC(=O)NCc2ccco2)c(Br)c1,-1,11,-3,-1,2,-1
CCCc1cc(C(=O)N(C2CCCCC2)C2CCCCC2)no1,0,13,3,3,-2,58*
Cc1ccc(N(CC2=NCCN2)c2cccc(O)c2)cc1,-2,-12,52*,.,.,-2
COc1ccc(C(=O)N2CCCC(c3nc(-c4ccc(OC)c(OC)c4)no3)C2)c(OC)c1 (configuration not stated),0,55,-4,-11,20*,-1
Cc1cccc(-n2ncc3c(N(C)C4CCCCC4)ncnc32)c1,1,53*,11,15,-1,-1
Nc1ccc(N2CCOCC2)c(Cl)c1,0,93*,-6,0,-3,-1
CCOc1cc(-c2nc(-c3ccncc3)no2)cc(OCC)c1OCC,0,-5,-18,-3,1,0
Cc1cc(C(=O)OCC(=O)Nc2cc(C(F)(F)F)ccc2N2CCOCC2)c(C)o1,1,-11,5,25,-1,0
COc1ccc(S(=O)(=O)N2CCCC(C(=O)NCc3ccccn3)C2)cc1 (configuration not stated),0,-7,-6,-5,-5,0
Fc1ccc(CNc2ncnc3c2cnn3-c2ccccc2)cc1,1,-30,17,12,0,-1
CC(C)[C@H](NC(=O)OC(C)(C)C)c1nnc(SCC(=O)Nc2ccc(Br)cc2)o1,0,61*,12,35,-2,-1
COc1ccc(CCn2c(N)c(C(=O)NCc3ccco3)c3nc4ccccc4nc32)cc1OC,2,-112,1,6,1,7.3*
Cc1cc(C(=O)NCc2cc(C(=O)O)oc2C)c(C)o1,0,.,-3,-9,0,0
Cc1nc2nc(-c3cccs3)cn2nc1C,0,29,39*,12,-4,0
CN(C)C(=O)c1ccccc1-c1ccccc1,-1,-2,12,-12,-2,-1
COC(=O)c1ccc(CC(=O)c2ccc(O)cc2O)o1,0,14,11,-18,0,0
COC(=O)c1cc2ccsc2n1CC(=O)Nc1ccc(N(C)C)cc1,-1,13,-2,8,-3,-1
